The values below come from ChEMBL document CHEMBL3526081 (Drug Metab Dispos, 2011).

The subject of the data set is Liver microsome. Description: Retention time in Sprague-Dawley rat liver microsomes treated with 100 uM cinobufagin at 37 degC after 30 mins by UFLC-DAD-ESI-MS analysis. The format is ADME. The settings on record: 0.5 h. In outline:
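Male Sprague-Dawley rat microsomes (0.3 mg/ml) were incubated with CB (100 µM) at 37°C for 30 min, with and without NADPH-generating system. Separation was on an ODS column at 40°C using an acetonitrile/0.5% formic acid water gradient at 0.4 ml/min, with DAD detection at 294 nm plus ESI-MS.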
(In general: Liver microsomes are a subcellular fraction often used to study metabolism.)

On to `CC(=O)O[C@H]1[C@H]2O[C@]23[C@@H]2CC[C@@H]4C[C@H](O)CC[C@]4(C)[C@H]2CC[C@]3(C)[C@H]1c1ccc(=O)oc1`, for which the Retention_time stood at 10.59 min.

Turning to `C[C@]12CC[C@@H](O)C[C@H]1CC[C@@H]1[C@@H]2CC[C@]2(C)[C@@H](c3ccc(=O)oc3)[C@@H](O)[C@H]3O[C@]132`, the Retention_time is on record as 8.32 min.

`C[C@]12CC[C@H](O)C[C@H]1CC[C@@H]1[C@@H]2CC[C@]2(C)[C@@H](c3ccc(=O)oc3)[C@@H](O)[C@H]3O[C@]132` [DESACETYLCINOBUFAGIN] gave a Retention_time of 6.95 min.
